In data set [1] the target is T1, Oxysterols receptor LXR-beta (Homo sapiens) (UniProt P55055).
T1 sequence (whole entry): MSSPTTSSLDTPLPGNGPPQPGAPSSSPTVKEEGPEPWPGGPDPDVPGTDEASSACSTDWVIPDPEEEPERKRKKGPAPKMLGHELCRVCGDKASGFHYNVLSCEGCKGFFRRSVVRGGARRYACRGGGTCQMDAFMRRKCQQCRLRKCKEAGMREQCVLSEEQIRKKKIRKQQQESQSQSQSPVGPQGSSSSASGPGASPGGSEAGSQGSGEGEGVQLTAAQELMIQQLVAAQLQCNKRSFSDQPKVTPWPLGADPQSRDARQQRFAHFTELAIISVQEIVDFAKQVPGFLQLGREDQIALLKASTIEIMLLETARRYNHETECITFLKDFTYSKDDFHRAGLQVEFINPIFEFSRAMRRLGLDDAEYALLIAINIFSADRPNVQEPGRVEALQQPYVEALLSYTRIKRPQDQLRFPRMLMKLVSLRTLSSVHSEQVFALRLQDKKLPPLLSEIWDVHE
Put plainly: Antagonist activity at human recombinant LXRbeta expressed in HEK293 cells assessed as inhibition of T0901317-induced transcriptional activation at 100 uM by luciferase assay. The data set is classed as functional, cell-based. The method, boiled down: (§1)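 GAL4 DNA-binding domain fused to human LXR (alpha or beta) as receptor plasmid, TK-MH100x4-LUC reporter, and CMX beta-galactosidase for normalization. HEK293 cells in DMEM with 5% FBS, 37 °C, 5% CO2. Transfected by calcium phosphate coprecipitation. Compounds added 8 h post-transfection together with 0.1 µM T0901317, whose response alone was set as 100%. Luciferase read on a luminometer. Three repeats, normalized averages.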

A short description of data set [2]: Inhibition of alpha glucosidase. Further details: species or system Homo sapiens. The method, boiled down: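 The enzyme (25 mU/mL) was preincubated with a range of compound concentrations in 10 mM phosphate buffer, pH 7.2, at 37 °C for 10 min. p-Nitrophenyl-alpha-D-glucopyranoside was then added to 0.16 mM final and incubated 30 min at 37 °C. The reaction was basified with 0.5 M Na2CO3 and released p-nitrophenol read at 400 nm. IC50 values were derived.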

The target in data set [3] is T2, Oxysterols receptor LXR-alpha (Homo sapiens) (UniProt Q13133).
T2 sequence (whole entry): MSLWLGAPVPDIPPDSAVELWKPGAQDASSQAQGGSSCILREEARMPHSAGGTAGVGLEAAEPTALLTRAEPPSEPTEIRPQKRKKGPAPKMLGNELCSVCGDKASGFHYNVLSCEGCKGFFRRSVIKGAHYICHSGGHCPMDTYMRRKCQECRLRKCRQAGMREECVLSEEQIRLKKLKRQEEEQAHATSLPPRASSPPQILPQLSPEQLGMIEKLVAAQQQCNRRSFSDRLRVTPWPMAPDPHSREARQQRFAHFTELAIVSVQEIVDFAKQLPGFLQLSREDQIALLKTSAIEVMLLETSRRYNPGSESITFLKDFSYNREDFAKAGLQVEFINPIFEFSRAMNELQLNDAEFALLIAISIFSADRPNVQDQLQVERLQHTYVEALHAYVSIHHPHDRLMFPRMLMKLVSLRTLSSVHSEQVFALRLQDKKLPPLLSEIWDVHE
Nature of the data set: Antagonist activity at human recombinant LXRalpha expressed in HEK293 cells assessed as inhibition of T0901317-induced transcriptional activation at 100 uM by luciferase assay. Format: functional, cell-based. The method, boiled down: as §1

The subject of the next data set is HEK293. Nature of the data set: Cytotoxicity against HEK293 cells at 100 uM. The settings on record: human, hek293, 100 µM. Format: cell-based.
The species entered for data set [4] is Homo sapiens. Put plainly: Inhibition of dipeptidylpeptidase 4.
For data set [5], the species on record is Homo sapiens. Nature of the data set: Inhibition of maltase.
Data set [6] has as its target T3, Oxysterols receptor LXR-alpha (Homo sapiens, UniProt Q13133).
T3 sequence (Q13133 whole entry): T2 sequence (whole entry)
Nature of the data set: Antagonist activity at human recombinant LXRalpha expressed in HEK293 cells assessed as inhibition of T0901317-induced transcriptional activation by luciferase assay. The data set is classed as functional, cell-based.

The target in data set [7] is T4, Oxysterols receptor LXR-beta (Homo sapiens, UniProt P55055).
T4 sequence (P55055 whole entry): T1 sequence (whole entry)
Nature of the data set: Antagonist activity at human recombinant LXRbeta expressed in HEK293 cells assessed as inhibition of T0901317-induced transcriptional activation by luciferase assay. Format: functional, cell-based.

The source made the active and inactive calls. The rule behind the calls is not given here.

Take `O=C1c2c(Cl)c(Cl)c(Cl)c(Cl)c2C(=O)N1CCCCc1ccccc1`: the results for the inhibition in data set [1] and in data set [3] were 49% and 53%, respectively. The molecule further displayed an IC50 in data set [2] of 2 µM.
For `CC(C)c1cccc(C(C)C)c1N1C(=O)c2c(Cl)c(Cl)c(Cl)c(Cl)c2C1=O` the same measures were 49%, 61% and 2.4 µM.
Turning to `O=C1c2ccc(Cl)cc2C(=O)N1CCCCc1ccccc1`, the inhibition stood at 45% in data set [1] and 66% in data set [3].
Turning to `CC(C)c1cccc(C(C)C)c1N1C(=O)c2ccccc2C1=S`, the inhibition in data set [1] turned out to be 92%; in data set [3], 94%. In the data set with HEK293, this molecule displayed an Activity of 73%. The outcome in the data set listed under Homo sapiens [4] and in the data set listed under Homo sapiens [5] was Active. The same molecule registered an IC50 in data set [2] of 8 µM.
As for `O=C1c2cc(Cl)c(Cl)cc2C(=O)N1CCCCc1ccccc1`, the values for the inhibition in data set [1] and in data set [3] were 35% and 50%, respectively.
For `O=C1c2c(Cl)c(Cl)c(Cl)c(Cl)c2C(=O)N1CCCc1ccccc1`, the inhibition in data set [1] turned out to be 52%; in data set [3], 59%. For the same molecule, inhibition in data set [2] was half-maximal at 4.5 µM (IC50).
Consider `O=C1c2c(Cl)c(Cl)c(Cl)c(Cl)c2C(=O)N1CCc1ccccc1`, for which the inhibition in data set [1] and in data set [3] was 38% throughout. In data set [2], this molecule gave an IC50 of 6 µM.
For `O=C1c2c(Cl)c(Cl)c(Cl)c(Cl)c2C(=O)N1Cc1ccccc1`, the inhibition came to 51% in data set [1] and 60% in data set [3]. The IC50 in data set [2] was determined as 10.9 µM.
Take `O=C1c2ccccc2C(=O)N1c1ccccc1CCc1ccccc1`: the Activity in the data set with HEK293 worked out at 48%. Further, the outcome in the data set listed under Homo sapiens [4] and in the data set listed under Homo sapiens [5] was inactive. Also, the IC50 in data set [2] is 16.2 µM.
In the case of `CCCCCCc1ccccc1N1C(=O)c2ccccc2C1=O`, the Activity in the data set on HEK293 turned out to be 57%. The result in the data set filed under Homo sapiens [4] and in the data set listed under Homo sapiens [5] was inactive. Besides, the half-maximal inhibitory concentration (IC50) in data set [2] came to 24.7 µM; in data set [6] it was 13 µM; in data set [7] it was 65 µM.
For the molecule `O=C1c2c(Cl)c(Cl)c(Cl)c(Cl)c2C(=O)N1CCCCCCCCCCc1ccccc1`, the outcome in data set [1] and in data set [3] was inactive. This molecule also showed an IC50 in data set [2] of 6.8 µM.
`O=C1c2c(Cl)c(Cl)c(Cl)c(Cl)c2C(=O)N1CCCCCc1ccccc1`: the inhibition amounted to 3% in data set [1] and 42% in data set [3]. Further, in data set [2], half-maximal inhibition (IC50) required 3.5 µM.
For the molecule `O=C1c2c(Cl)c(Cl)c(Cl)c(Cl)c2C(=O)N1c1ccccc1`, the result in data set [1] and in data set [3] was inactive. For the same molecule, in data set [2], the IC50 stood at 2.6 µM.

Usually inhibition stands for how much of the control response was suppressed. The term IC50 denotes the concentration needed to halve the response being measured.

For the origin of these results see ChEMBL document CHEMBL1139976, “Liver X receptor antagonists with a phthalimide skeleton derived from thalidomide-related glucosidase inhibitors” (Bioorg Med Chem Lett, 2007).
